Source: ChEMBL document CHEMBL5712890, “Sensitivity and engineered resistance of myeloid leukemia cells to BRD9 inhibition” (Nat Chem Biol, 2016)
Values belong to the compound of their own block, whether it stands above or below them.

Experiments:
[1] = test system: HL-60; assay: Antiproliferative activity against human HL-60 cells assessed as inhibition of cell growth for 7 days by cell titre glo assay; assay type: functional; details: HL-60, 168 h, time 7 day
Procedure, shortened: (§1)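 Human cancer cell lines in RPMI-1640 (leukemia) or DMEM (solid) with 10 % FBS, grown 7 days with rising inhibitor concentrations. Proliferation read by CellTiter-Glo, normalized to DMSO control.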

[2] = test system: Jurkat; assay: Antiproliferative activity against human Jurkat cells assessed as inhibition of cell growth for 7 days by cell titre glo assay; assay type: functional; details: 168 h, time 7 day; procedure, shortened: as §1
[3] = Antiproliferative activity against mouse RN2 cells transduced with BRD9 assessed as inhibition of cell growth for 7 days by cell titre glo assay (reference value: 6.144 uM); details: RN2, 168 h
[4] = Antiproliferative activity against mouse RN2 cells transduced with BRD9-BET assessed as inhibition of cell growth for 7 days by cell titre glo assay (reference value: 6.144 uM); details: RN2, 168 h
[5] = Antiproliferative activity against mouse RN2 cells transduced with BRD9 assessed as inhibition of cell growth for 7 days by cell titre glo assay (reference value: 0.757 uM); details: RN2, 168 h
[6] = Antiproliferative activity against mouse RN2 cells transduced with BRD9-BET assessed as inhibition of cell growth for 7 days by cell titre glo assay (reference value: 0.757 uM); details: RN2, 168 h
[7] = target: T1, ATPase family AAA domain-containing protein 2B (Homo sapiens, UniProt Q9ULI0); assay: Binding affinity to KIAA1240 (unknown origin) assessed as dissociation constant by bromoKdselect analysis
T1 sequence (Q9ULI0 whole entry): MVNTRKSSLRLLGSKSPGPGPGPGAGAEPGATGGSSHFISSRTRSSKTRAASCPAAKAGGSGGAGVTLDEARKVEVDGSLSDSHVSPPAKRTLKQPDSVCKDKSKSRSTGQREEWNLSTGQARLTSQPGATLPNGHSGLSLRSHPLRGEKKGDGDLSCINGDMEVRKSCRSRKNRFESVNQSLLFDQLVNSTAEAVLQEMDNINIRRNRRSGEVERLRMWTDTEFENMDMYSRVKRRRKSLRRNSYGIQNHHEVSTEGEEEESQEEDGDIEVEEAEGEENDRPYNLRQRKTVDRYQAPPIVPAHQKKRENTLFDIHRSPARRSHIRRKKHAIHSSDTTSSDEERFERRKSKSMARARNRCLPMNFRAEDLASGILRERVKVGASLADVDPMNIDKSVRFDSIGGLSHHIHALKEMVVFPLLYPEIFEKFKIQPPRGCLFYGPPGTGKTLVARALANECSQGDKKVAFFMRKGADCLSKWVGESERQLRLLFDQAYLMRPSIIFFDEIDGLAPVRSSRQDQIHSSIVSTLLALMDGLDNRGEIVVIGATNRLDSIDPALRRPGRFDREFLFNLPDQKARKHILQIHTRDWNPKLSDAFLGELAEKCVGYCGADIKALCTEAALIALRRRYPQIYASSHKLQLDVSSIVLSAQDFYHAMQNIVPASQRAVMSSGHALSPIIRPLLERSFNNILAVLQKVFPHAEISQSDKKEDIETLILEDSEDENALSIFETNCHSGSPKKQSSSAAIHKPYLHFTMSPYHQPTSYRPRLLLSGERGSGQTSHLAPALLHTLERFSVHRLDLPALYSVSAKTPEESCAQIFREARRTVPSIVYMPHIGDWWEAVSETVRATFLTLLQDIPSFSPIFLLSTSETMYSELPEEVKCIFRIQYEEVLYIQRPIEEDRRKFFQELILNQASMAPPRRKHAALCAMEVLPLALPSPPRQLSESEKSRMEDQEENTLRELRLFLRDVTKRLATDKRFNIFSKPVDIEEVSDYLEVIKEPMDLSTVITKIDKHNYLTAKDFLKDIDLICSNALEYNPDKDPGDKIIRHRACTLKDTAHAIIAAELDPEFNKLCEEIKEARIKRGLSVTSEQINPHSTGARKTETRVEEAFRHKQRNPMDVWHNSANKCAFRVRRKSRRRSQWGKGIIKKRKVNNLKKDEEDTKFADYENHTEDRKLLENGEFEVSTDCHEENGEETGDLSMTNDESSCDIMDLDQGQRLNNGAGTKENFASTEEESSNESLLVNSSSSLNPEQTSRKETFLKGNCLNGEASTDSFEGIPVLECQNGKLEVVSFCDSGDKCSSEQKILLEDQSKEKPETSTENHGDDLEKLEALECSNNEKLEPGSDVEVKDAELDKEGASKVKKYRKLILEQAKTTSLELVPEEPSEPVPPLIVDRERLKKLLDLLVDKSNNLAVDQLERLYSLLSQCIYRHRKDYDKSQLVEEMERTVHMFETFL

[8] = Antiproliferative activity against mouse RN2 cells assessed as inhibition of cell growth for 7 days by cell titre glo assay; details: RN2, 168 h
[9] = Antiproliferative activity against mouse RN2 cells transduced with BRD9-BET assessed as inhibition of cell growth for 7 days by cell titre glo assay (reference value: 610 nM); details: RN2, 168 h
[10] = Antiproliferative activity against mouse RN2 cells transduced with BRD9 assessed as inhibition of cell growth for 7 days by cell titre glo assay (reference value: 1709 nM); details: RN2, 168 h
[11] = Antiproliferative activity against mouse RN2 cells transduced with BRD9-BET assessed as inhibition of cell growth for 7 days by cell titre glo assay (reference value: 1709 nM); details: RN2, 168 h
[12] = Antiproliferative activity against mouse RN2 cells transduced with BRD9 assessed as inhibition of cell growth for 7 days by cell titre glo assay (reference value: 323 nM); details: RN2, 168 h
[13] = Antiproliferative activity against mouse RN2 cells transduced with BRD9-BET assessed as inhibition of cell growth for 7 days by cell titre glo assay (reference value: 323 nM); details: RN2, 168 h
[14] = Antiproliferative activity against mouse RN2 cells transduced with wild type EZH2 assessed as inhibition of cell growth for 7 days by cell titre glo assay (reference value: 5.1 uM); details: RN2, 168 h
[15] = Antiproliferative activity against mouse RN2 cells transduced with EZH2 harboring SET domain of EZH1 assessed as inhibition of cell growth for 7 days by cell titre glo assay (reference value: 5.1 uM); details: RN2, 168 h

GI50 [1]: 5.03 µM | GI50 [2]: 10.5 µM
SMILES: Cc1cc(=O)n(C)c2cc(N3C(=O)CC[C@H](NS(=O)(=O)CC(C)C)[C@H]3c3ccc(Cl)cc3)ccc12
GI50 [3]: 6.87 µM | GI50 [4]: 9.38 µM

GI50 [1]: 0.433 µM | GI50 [2]: 3.64 µM
SMILES: CCn1cc(-c2cccc(C(F)(F)F)c2)c2sc(C(=N)NC3CCS(=O)(=O)CC3)cc2c1=O
GI50 [5]: 1.25 µM | GI50 [6]: 2.69 µM

Kd [7]: 1 µM
SMILES: COc1cc(-c2cn(C)c(=O)c3cnccc23)cc(OC)c1CN(C)C
GI50 [8]: 0.476 µM | GI50 [9]: > 10 µM

SMILES: COc1cc(-c2cc(C)c(=O)n(C)c2C)cc(OC)c1CN(C)C
GI50 [10]: 1.03 µM | GI50 [11]: > 10 µM

SMILES: COc1cc(-c2cn(C)c(=O)c3ccccc23)cc(OC)c1CN(C)C
GI50 [12]: 0.16 µM | GI50 [13]: 4.48 µM

SMILES: CC[C@H](C)n1cc(C)c2c(C(=O)NCc3c(C)cc(C)[nH]c3=O)cc(-c3ccc(N4CCNCC4)nc3)cc21 [GSK2816126]
GI50 [14]: 6.2 µM | GI50 [15]: > 10 µM
